Experimental data gathered from unrelated publications.
Compare with care: the assays were run in different laboratories.
Target: NUAK family SNF1-like kinase 1 (NUAK1, Homo sapiens, UniProt O60285)
Observed: enzyme activity
Mode: inhibitor
One construct used (O60285 1-661): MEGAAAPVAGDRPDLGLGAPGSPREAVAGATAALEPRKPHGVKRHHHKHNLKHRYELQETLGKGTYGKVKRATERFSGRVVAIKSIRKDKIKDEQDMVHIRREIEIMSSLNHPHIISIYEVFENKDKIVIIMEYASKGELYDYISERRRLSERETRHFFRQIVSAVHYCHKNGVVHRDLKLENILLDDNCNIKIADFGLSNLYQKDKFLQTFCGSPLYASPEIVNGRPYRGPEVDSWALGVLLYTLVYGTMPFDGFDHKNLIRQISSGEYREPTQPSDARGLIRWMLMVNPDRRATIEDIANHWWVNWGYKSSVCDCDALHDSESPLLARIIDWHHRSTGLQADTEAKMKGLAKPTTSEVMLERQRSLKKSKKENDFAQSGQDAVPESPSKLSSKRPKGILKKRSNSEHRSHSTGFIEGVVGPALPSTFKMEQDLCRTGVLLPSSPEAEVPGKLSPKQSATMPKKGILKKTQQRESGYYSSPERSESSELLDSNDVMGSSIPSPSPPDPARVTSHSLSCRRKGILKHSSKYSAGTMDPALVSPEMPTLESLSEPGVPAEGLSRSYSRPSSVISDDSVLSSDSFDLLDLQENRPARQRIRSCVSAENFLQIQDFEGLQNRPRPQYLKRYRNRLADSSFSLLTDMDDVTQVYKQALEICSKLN

`Cc1ccc(C(=O)Nc2ccc(CN3CCN(C)CC3)c(C(F)(F)F)c2)cc1C#Cc1cnc2cccnn12` has a remaining activity of 85% (23.5 nM).
The remaining activity of `CC(C)(C)c1nc(-c2cccc(NS(=O)(=O)c3c(F)cccc3F)c2F)c(-c2ccnc(N)n2)s1` is reported as 101% (radiometric; 1 µM).
`Cn1c(=O)n(-c2ccc(C(C)(C)C#N)cc2)c2c3cc(-c4cnc5ccccc5c4)ccc3ncc21` has a remaining activity of 44% (10 µM).
For `CC(C)(O)[C@H]1CC[C@H](Nc2ccc3ncc(-c4cccc(C(F)(F)F)c4)n3n2)CC1`, the remaining activity was 72% (1 µM).
`Cc1nn(CC(F)(F)F)cc1Nc1nccc(NCCCNC(=O)C2CCC2)n1` has a remaining activity of 86% (radiometric; 1 µM).
With `O=C(Nc1cnn(-c2csc(C(=O)NC3COC3)c2)c1)Nc1ccccc1Cl` the remaining activity was 97.9% (5 µM).
`COc1cc(Cl)c(C(=O)N[C@@H](CN[C@H]2CC[C@@H](N)CC2)Cc2ccc(C#N)cc2)cc1-c1ccc(CN[C@H](C)c2ccc(C)cc2)o1` gave a remaining activity of 92% (1 µM).
For `Cc1sc(C(=O)NC2COC2)cc1-n1cc(NC(=O)Nc2c(F)cccc2Cl)cn1`, the remaining activity was 96.9% (10 µM).
The remaining activity of `Cc1cnc(NC2CCOCC2)nc1-n1cnc(C(=O)NC(CN)c2cc(F)cc(Cl)c2)c1` (stereo not drawn) is reported as 67% (radiometric; 1 µM).
`NS(=O)(=O)c1ccc(CNc2nc(Nc3cccc(NC(=O)N4CCCC4)c3)ncc2C2CC2)cc1` gave a remaining activity of 89% (radiometric; 1 µM).
`CC(C)(C)c1nc2c(s1)c1nc(N)ncc1c1ccc(NS(=O)(=O)c3c(F)cccc3F)c(F)c12` gave a remaining activity of 95% (radiometric; 1 µM).
The remaining activity of `NS(=O)(=O)c1ccc(CNc2nc(Nc3cccc(CN4CCOCC4)c3)ncc2C2CC2)cc1` is reported as 83% (radiometric; 1 µM).
`Oc1cccc(-c2nc(N3CCOCC3)c3oc4ncccc4c3n2)c1` gave a remaining activity of 98% (10 µM).
`O=C(Nc1cccc(Nc2ncc(Br)c(NCCc3cnc[nH]3)n2)c1)N1CCCC1` gave a remaining activity of 1% (radiometric; 1 µM).
With `COc1cc(Nc2cnc(C#N)c(O[C@H](C)CN(C)C)n2)ncc1-c1cnn(C)c1` the remaining activity was 7% (radiometric; 10 µM).
